Only a selection was taken, and hits are over-represented in it overall.
T cruzi repl – T. cruzi replication inhibition. 1.4% of 300,000 active. inhibition, % (concentration not given with the values). T. cruzi beta-gal in NIH3T3, luminescence, 90 h;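 active means mean inhibition across valid replicates above about 55%, limit read from the data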;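 further: signal also drops with host cell toxicity which is not excluded here; 0% = plate median of DMSO wells and 100% = zero luminescence signal; higher percent means less beta-gal luminescence so fewer parasites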
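Test system: β-gal T. cruzi (Tulahuen C4) inside NIH/3T3 cells / Quantity: 5,000 cells/well / Measured by: luminescence from GalScreen with 0.05% NP40, read after 60 min / Medium: DMEM plus 2% FBS / Measure: parasite load inhibition, % / Reagent: Tulahuen C4 trypomastigotes, 5000/well / Schedule: co-culture of at least 90 h after 3 h attachment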
UPR CHOP act – apoptotic UPR (CHOP) activation | AID 449763 | 0.34% of 330,000 active | activation, % at 10 µM | CHO-CHOP luciferase reporter, luminescence; percent of tunicamycin response over DMSO baseline;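 active means at 10 µM dose, activation of 40% or more, normalized to positive control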;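 further: 100% = tunicamycin at 10 µg/mL and 0% = DMSO alone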
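Test system: CHO CHOP reporter cells. Input: 500 CHO-CHOP cells per well. Medium: F12 with 10% FBS. Technique: luciferase luminescence. Measure: percent activation relative to tunicamycin control. Dosing: 10 µM compound, 0.5% DMSO. Timing: 16-18 h cell attachment, then 6 h compound exposure, 37 °C.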
UPR XBP1 act – activators of adaptive arm of unfolded protein response (XBP1) | CHO-XBP1 luciferase reporter, IRE1-XBP1 UPR activation, luminescence; percent of tunicamycin response, DMSO as zero | activation, % at 20 µM | 0.33% of 330,000 active | AID 463104;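 active means versus positive control, 20 µM dose yields 30% or more activation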;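 further: 100% = tunicamycin at 10 µg/mL and 0% = DMSO only wells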
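Assay system: IRE1-XBP1 luciferase reporter CHO line. Input: 1000 cells/well. Buffer or medium: F12 with 10% serum. Doses: 20 µM, 1% DMSO. Times: overnight seeding at 37 °C, 6 h compound treatment at 37 °C. Technique: Steady-Glo luciferase glow luminescence, 10 min after reagent addition.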
CHOP inh – CHOP inhibition in unfolded protein response; 3.8% of 220,000 active; inhibition, % at 10 µM; CHO-K1 CHOP-promoter luciferase, tunicamycin-induced, 15-18 h; AID 2732;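 active means compounds that reduced the stress-induced luciferase reporter signal by more than about 70% of percent inhibition, limit read from the data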;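 further: 0% = tunicamycin plus vehicle and 100% = wells without tunicamycin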
Dynein transport – blocks dynein driven cargo transport along microtubules. 0.47% of 220,000 active. 3617.4 mouse cells, GR-EGFP nuclear translocation imaging; test concentration mostly 20 µM; stimulated with dexamethasone, 1 µM; active compounds read low. z-score, hits read low;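 active means plate z-score of nuclear minus cytoplasmic receptor signal below a set negative limit, without overly bright fluorescence or cell loss, cut at about -3.5 in these data, passing the limit was not always enough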;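 further: z-score of nuclear minus cytoplasmic ring GR-EGFP intensity difference per well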
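Buffer or medium – tet-free medium with charcoal-stripped serum · Signal – automated 10x imaging of fixed Hoechst-stained cells · Also added – dexamethasone agonist, 1.0 µM final, for 30 min · Incubation – induction 48 h, compound 1 h, agonist 30 min · Read-out – GR-EGFP nuclear translocation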
Lmaj promast – Leishmania major promastigote growth inhibition; Leishmania major promastigotes, resazurin fluorescence viability; inhibition, % at 10 µM; 9% of 200,000 active; AID 1063; in the data active means inhibition above about 50%;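 further: promastigotes grown with compound for 44 hours at 28 °C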
* marks the source's active call; other numbers are inactive results.

What do the screens show for `COc1ccc(-c2nc(-c3cccs3)c(-c3cccs3)[nH]2)cc1OC`?
T cruzi repl: 32.6; UPR CHOP act: 1.3; UPR XBP1 act: -2.6; CHOP inh: -23.5; Dynein transport: -0.112; Lmaj promast: 100.1*

What do the screens show for `CCN=C1SC(C(=O)Nc2cccc(Cl)c2)CC(=O)N1CC` (stereo not drawn)?
T cruzi repl: -8.9; UPR CHOP act: -1.5; UPR XBP1 act: -0.6; CHOP inh: -8.9; Dynein transport: 2.52; Lmaj promast: 15.6

How did COc1ccc(C(=O)OCC(=O)Nc2nc3c(F)c(F)c(F)cc3s2)cc1OC do in these assays?
T cruzi repl: -9.8; UPR CHOP act: 0.7; UPR XBP1 act: 1.0; CHOP inh: -11.3; Dynein transport: 0.291; Lmaj promast: 0.0

What do the screens show for `Cc1csc2nc(SCC(=O)N3CCN(c4ccccc4)CC3)[nH]c(=O)c12`?
T cruzi repl: 2.5; UPR CHOP act: 5.2; UPR XBP1 act: -3.4

How did CC(C)=CCCC(C)CN1CCC(N2CCC(C(=O)N3CCOCC3)CC2)CC1 (stereo not drawn) do in these assays?
T cruzi repl: 9.2; UPR CHOP act: -0.3; UPR XBP1 act: 0.5; CHOP inh: -12.2; Dynein transport: 0.061; Lmaj promast: 96.1*

What do the screens show for `CC(C)c1cc(C(=O)Nc2cc(Cl)ccc2O)no1`?
T cruzi repl: -4.3; UPR CHOP act: 6.1; UPR XBP1 act: 8.5; Dynein transport: 0.45; Lmaj promast: -8.6

How did CN(C)C(=O)/N=N/C(=O)N(C)C do in these assays?
CHOP inh: -12.0

Results for COc1ccc(N2CCN(C(=O)CSc3nc(C)cs3)CC2)cc1 ?
T cruzi repl: -7.2; UPR CHOP act: -0.6; UPR XBP1 act: -3.4

Results for COc1ccc(-c2n[nH]c(C(F)(F)F)c2-c2cc3ccccc3o2)c(O)c1 ?
T cruzi repl: -19.5; UPR CHOP act: -0.8; UPR XBP1 act: 0.6; CHOP inh: 105.3*; Dynein transport: 1.35; Lmaj promast: 37.3

How did CCOc1cc(CN2CCN(S(=O)(=O)Cc3ccccc3)CC2)ccc1OC do in these assays?
T cruzi repl: 16.8; UPR CHOP act: 0.4; UPR XBP1 act: -0.4

How did O=C(NCc1ccc(F)cc1)c1cccc(S(=O)(=O)N2CCOCC2)c1 do in these assays?
UPR CHOP act: -0.5; UPR XBP1 act: -0.7

What do the screens show for `Cc1[nH]c2ccccc2c1C(=O)CSc1nc2cc(S(=O)(=O)N3CCCCC3)ccc2o1`?
T cruzi repl: 56.7*; UPR CHOP act: 3.7; UPR XBP1 act: 1.7; CHOP inh: 48.8; Dynein transport: -0.63; Lmaj promast: 54.9*

How did CC(C)n1c(N2CCN(CC(=O)Nc3ccc4c(c3)OCCO4)CC2)nc2ccccc21 do in these assays?
T cruzi repl: 1.1; UPR CHOP act: 1.1; UPR XBP1 act: 0.3; CHOP inh: 16.7; Dynein transport: -0.523; Lmaj promast: 51.1*

Results for O=C(CSc1nc(-c2ccc(F)cc2)cc(C(F)(F)F)n1)Nc1ccc2c(c1)OCO2 ?
T cruzi repl: 3.1; UPR CHOP act: 1.1; UPR XBP1 act: -0.5; CHOP inh: 73.0*; Dynein transport: 0.0948; Lmaj promast: 28.4

Results for Cc1ccc(-c2nc(CSc3nc4ccccc4c(=O)n3CCO)cs2)cc1 ?
T cruzi repl: 22.0; UPR CHOP act: -1.0; UPR XBP1 act: -0.5; CHOP inh: 47.9; Dynein transport: -0.935; Lmaj promast: 61.6*

What do the screens show for `O=C(NCCNCc1ccc(F)cc1)c1ccco1`?
T cruzi repl: 6.4; UPR CHOP act: -0.1; UPR XBP1 act: -0.2; CHOP inh: 6.2; Dynein transport: 1.47; Lmaj promast: 53.9*

What do the screens show for `COc1cc(OC)cc(C(=O)NCCCNC(=O)c2ccccn2)c1`?
T cruzi repl: -7.4; UPR CHOP act: 0.4; UPR XBP1 act: -8.2
